An excerpt weighted towards active compounds, which were near 2.5% of everything screened.
SIRT5 block: blocks human SIRT5 desuccinylation of peptide; Purified SirT5, succinyl-peptide AMC, trypsin-coupled fluorescence; AID 652115; Q9NXA8; 330,000 tested, 1.1% active; inhibition, % at 15 µM; in the data active = inhibition above about 15%; inconclusive = no clear call, values can overlap the other calls
E-selectin induc: E-selectin induction on HUVECs; P16581; HUVEC E-selectin immunofluorescence imaging; normalized: neutral wells 0, TNF-alpha wells 100; activation, % at 7.58 µM; 260,000 tested, 0.37% active; AID 686992;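 active = mean E-selectin-positive cell signal at least 10% of the positive control, reached in at least 60% of replicates, without over 20% cell loss; inconclusive = no rule given, readout overlaps actives, possibly toxicity-flagged; inactive = the rest, including those meeting only one limit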
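Test system – human umbilical vein endothelial cells (HUVEC), E-selectin induction · Input – 3,000 HUVEC seeded per well · Buffer or medium – EGM-2, gelatin · Compound dosing – single-point compound dose · Detection – immunofluorescence imaging · Measure – percent E-selectin-positive cells · Controls – TNF-alpha high, DMSO low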
DENV2 CPE rescue: protects cells from dengue virus 2 cytopathic effect; DENV2-infected cells, cytopathic effect rescue, plate reader; CPE inhibition, % at 9.99 µM; 350,000 tested, 1.7% active; in the data active = CPE inhibition above about 20%, passing the limit was not always enough; inconclusive = no clear call, values can overlap the other calls; tested in BHK-21 cells
ERAP1 inh: blocks human ERAP1 aminopeptidase activity | inhibition, % at 10.7 µM | recombinant ERAP1, Leu-AMC fluorescence, 60 min | Q9NZ08 | 340,000 tested, 0.15% active;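 active = mean replicate inhibition of at least 30%, or all replicates individually reaching that 30% level; inactive = mean below 30% and not every replicate reaching it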
Target sequence (Q9NZ08 whole entry, looked up): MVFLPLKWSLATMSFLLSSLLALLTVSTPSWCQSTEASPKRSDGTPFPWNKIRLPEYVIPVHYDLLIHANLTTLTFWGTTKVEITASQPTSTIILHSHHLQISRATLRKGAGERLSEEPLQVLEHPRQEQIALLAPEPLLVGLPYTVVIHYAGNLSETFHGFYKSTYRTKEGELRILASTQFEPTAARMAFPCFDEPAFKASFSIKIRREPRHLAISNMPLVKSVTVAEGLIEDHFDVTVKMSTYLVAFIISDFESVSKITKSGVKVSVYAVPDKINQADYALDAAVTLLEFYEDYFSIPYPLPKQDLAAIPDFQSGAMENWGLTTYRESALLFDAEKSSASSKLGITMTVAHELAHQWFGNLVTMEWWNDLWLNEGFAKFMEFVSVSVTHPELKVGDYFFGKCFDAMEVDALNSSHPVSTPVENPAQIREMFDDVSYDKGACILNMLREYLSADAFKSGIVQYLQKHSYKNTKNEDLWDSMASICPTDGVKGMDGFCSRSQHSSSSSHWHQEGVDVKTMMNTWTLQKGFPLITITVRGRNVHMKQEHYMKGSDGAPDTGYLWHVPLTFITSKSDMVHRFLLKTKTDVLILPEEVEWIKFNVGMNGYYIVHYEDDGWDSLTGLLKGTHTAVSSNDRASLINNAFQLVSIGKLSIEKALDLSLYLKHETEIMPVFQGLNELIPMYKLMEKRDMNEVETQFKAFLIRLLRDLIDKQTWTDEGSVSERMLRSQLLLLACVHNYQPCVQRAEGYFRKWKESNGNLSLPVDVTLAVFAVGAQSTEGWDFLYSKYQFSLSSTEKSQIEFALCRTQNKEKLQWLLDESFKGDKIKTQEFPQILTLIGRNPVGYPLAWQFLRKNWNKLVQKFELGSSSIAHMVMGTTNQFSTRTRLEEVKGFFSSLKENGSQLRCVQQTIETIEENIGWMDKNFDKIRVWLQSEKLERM
PglD inh: PglD (C. jejuni) enzyme inhibition. 360,000 tested, 0.098% active. AID 602405. purified PglD enzyme, DTNB colorimetric CoA detection. inhibition, % at 12.5 µM; in the data active = inhibition above about 16%, passing the limit was not always enough; inconclusive = no clear call, values can overlap the other calls
Of the large screens only hits and unclear results are named; the others gave an inactive call; ! = not active in a repeat.

COc1cccc(NC(=O)CN(C)C(=O)CSc2nc3ccccc3s2)c1	none (no result: DENV2 CPE rescue, PglD inh)
CCOC(=O)c1c(CSc2ccsc2)n(C)c2cc(Br)c(O)c(CN(C)C)c12	SIRT5 block 20 (no result: ERAP1 inh, PglD inh)
C[C@@H]1CN([C@@H](C)CO)C(=O)c2cc(NS(=O)(=O)c3cccs3)ccc2O[C@@H](C)CCCCO[C@@H]1CN(C)C(=O)CCCN(C)C	DENV2 CPE rescue 46.4
CN1c2ccc(Br)cc2[C@@H]2[C@@H](CCN2S(=O)(=O)c2ccccc2F)[C@H]1CO	none
CCCc1nnc(SCC(=O)Nc2ccccc2Cl)n1CC1CCCO1 (stereo unspecified)	none (no result: E-selectin induc)
C[C@H](CO)N1C[C@H](C)[C@@H](CN(C)S(=O)(=O)c2ccc(F)cc2)Oc2ccc(NC(=O)CCCCCC(=O)Nc3ccccc3N)cc2C1=O	DENV2 CPE rescue 26 (no result: SIRT5 block, PglD inh)
O=C(Nc1cccnc1)c1cccc([N+](=O)[O-])c1	none (no result: PglD inh)
CCCNC(=O)N1CC2(CN(S(=O)(=O)c3ccc(OC)cc3)C2)c2c(n(C)c3cc(OC)ccc23)[C@H]1CO	SIRT5 block 16.0 (no result: PglD inh)
C[C@@H]1CN([C@H](C)CO)C(=O)Cc2cc(NC(=O)Nc3cccc4ccccc34)ccc2O[C@@H]1CN(C)C(=O)Nc1cccc2ccccc12	SIRT5 block 16.0
COc1ccc(CN2C[C@@H](O)COC[C@@H]3O[C@H](CC(=O)N4CCc5ccccc5C4)CC[C@H]32)cc1	SIRT5 block 17
O=C(NC[C@H]1CC[C@H]2[C@H](CN2Cc2cccc(Cl)c2)O1)C1CCOCC1	DENV2 CPE rescue 58 (no result: E-selectin induc, PglD inh)
Cc1cc(C)cc(NC(=O)Cn2nnc(C(=O)NCc3ccc(F)cc3)c2N)c1	SIRT5 block 16 (no result: E-selectin induc)
Cc1ccc(S(=O)(=O)N2CCC3CC2c2cc(Cl)ccc23)cc1 (stereo unspecified)	none
CN(C)CC(=O)N[C@H]1CC[C@H](CCNC(=O)C2CCCC2)O[C@H]1CO	DENV2 CPE rescue 27
N#C[C@H]1[C@@H](c2ccc(/C=C/c3ccccc3)cc2)[C@@H](CO)N1C(=O)C1CCCC1	none
O=C(N/C(=C\c1ccc(-c2ccccc2)o1)C(=O)N1CCOCC1)c1ccccc1	none (no result: E-selectin induc, DENV2 CPE rescue, PglD inh)
CCCCNC(=S)Nc1ccc(OC)nc1	none (no result: E-selectin induc, PglD inh)
C[C@@H]1CN([C@@H](C)CO)C(=O)c2cc(NC(=O)Cn3cnnn3)ccc2O[C@H]1CN(C)S(=O)(=O)c1ccccc1	none (no result: PglD inh)
COc1ccc(C2C(C(=O)c3ccccc3)N3c4ccccc4C=CC3C2[N+](=O)[O-])cc1 (stereo unspecified)	E-selectin induc 120 (no result: PglD inh)
O=C(C[C@H]1CC[C@@H]2[C@H](COC[C@H](O)CN2C(=O)c2ccccc2)O1)N1CCc2ccccc2C1	DENV2 CPE rescue 28
Cc1cccc(C)c1OCC(O)CN1CCN(c2ccccc2)CC1 (stereo unspecified)	none (no result: E-selectin induc)
COc1ccc(NC(=O)N(C)C[C@H]2Oc3ccc(NS(=O)(=O)c4c(C)noc4C)cc3C(=O)N([C@H](C)CO)C[C@H]2C)cc1	none
CN1CCN(C(=O)C[C@H]2CC[C@@H]3[C@@H](COc4ccc(NC(=O)C5CCC5)cc4C(=O)N3C)O2)CC1	DENV2 CPE rescue 24 (no result: PglD inh)
COC(=O)N/N=C/c1cn(Cc2ccccc2Cl)c2ccccc12	none (no result: PglD inh)
Cc1nc2ccc(NC(=O)C3COc4ccccc4O3)cc2s1 (stereo unspecified)	none (no result: PglD inh)
C[C@@H]1CN([C@@H](C)CO)C(=O)c2cccc(NS(=O)(=O)c3cccs3)c2O[C@@H]1CN(C)Cc1ccc(Cl)c(Cl)c1	none
O=C(NCCNC(=O)c1ccccc1Br)c1ccccc1Br	none (no result: E-selectin induc)
COC(=O)[C@]12CCCCC=C1N(Cc1cccc3ccccc13)C(=O)[C@H](CC(=O)NCC13CC4CC(CC(C4)C1)C3)C2	DENV2 CPE rescue 47 (no result: PglD inh)
CCN(C(=O)CSc1nncn1-c1ccccc1)C1CCS(=O)(=O)C1 (stereo unspecified)	DENV2 CPE rescue 85 (no result: E-selectin induc)
CC1(C)CC(CCN)(Cc2ccccc2Cl)CCO1 (stereo unspecified)	none
O=C(O)c1cc(-c2ccc(/C=N/NC(=S)Nc3ccccc3)o2)ccc1Cl	SIRT5 block 16.1 (no result: E-selectin induc, PglD inh)
C[C@H]1CN([C@@H](C)CO)C(=O)c2cccc(NC(=O)Nc3ccc4c(c3)OCO4)c2O[C@H]1CN(C)Cc1ccccc1	none

From PubChem BioAssay
